The values that follow come from ChEMBL document CHEMBL5696442, “Discovery of type II inhibitors of TGFβ-activated kinase 1 (TAK1) and mitogen-activated protein kinase kinase kinase kinase 2 (MAP4K2)” (J Med Chem, 2015).

Assay type in all cases: cell-based
Experiment [1] concerns the target p38 delta/gamma (Homo sapiens) (UniProt O15264+P53778). Nature of the experiment: Inhibition of p38delta/gamma Lys2 labeling site in human A-375 cells at 0.5 uM by KiNativ Profiling analysis relative to control.
For experiment [2], the target named is Calcium/calmodulin-dependent protein kinase kinase 2 (Homo sapiens) (UniProt Q96RR4). Nature of the experiment: Inhibition of CaMKK2 Lys1 labeling site in human A-375 cells at 5 uM by KiNativ Profiling analysis relative to control. In short, it runs like this:
(§1)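 Live A375 melanoma cells were treated with compound at 5 or 0.5 μM. The cells were then lysed, and the lysates were labeled with a lysine-reactive ATP or ADP-biotin acyl probe (KiNativ). Inhibition is the compound's protection of each kinase labeling-site peptide from probe labeling, relative to untreated control.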

For experiment [3], the target named is Cyclin-dependent kinase 9 (Homo sapiens) (UniProt P50750). Briefly: Inhibition of CDK9 Lys2 labeling site in human A-375 cells at 5 uM by KiNativ Profiling analysis relative to control. In short, it runs like this:
as §1

In experiment [4] the target is eIF-2-alpha kinase GCN2 (Homo sapiens) (UniProt Q9P2K8). Briefly: Inhibition of GCN2 domain2 Lys2 labeling site in human A-375 cells at 5 uM by KiNativ Profiling analysis relative to control.
Experiment [5] deals with MAP/microtubule affinity-regulating kinase 3 (Homo sapiens) (UniProt P27448). Briefly: Inhibition of MARK3 Lys2 labeling site in human A-375 cells at 5 uM by KiNativ Profiling analysis relative to control.
The target in experiment [6] is Serine/threonine-protein kinase 25 (Homo sapiens) (UniProt O00506). Nature of the experiment: Inhibition of YSK1 ACT labeling site in human A-375 cells at 5 uM by KiNativ Profiling analysis relative to control.
The target of experiment [7] is Serine/threonine-protein kinase 38 (Homo sapiens) (UniProt Q15208). Nature of the experiment: Inhibition of NDR1 Lys1 labeling site in human A-375 cells at 5 uM by KiNativ Profiling analysis relative to control.
Experiment [8] concerns the target RAC-alpha serine/threonine-protein kinase (Homo sapiens) (UniProt P31749). Briefly: Inhibition of AKT1 ATP Loop labeling site in human A-375 cells at 0.5 uM by KiNativ Profiling analysis relative to control. The gist of the method:
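Live A375 melanoma cells were treated with compound at 5 or 0.5 μM, then lysed. The lysates were labeled with a lysine-reactive ATP or ADP-biotin probe. Kinase protection from probe labeling was measured by KiNativ.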

For experiment [9], the target named is eIF-2-alpha kinase GCN2 (Homo sapiens) (UniProt Q9P2K8). Briefly: Inhibition of GCN2 domain2 Lys1 labeling site in human A-375 cells at 0.5 uM by KiNativ Profiling analysis relative to control.
Experiment [10] concerns the target Cyclin-dependent kinase 18 (Homo sapiens) (UniProt Q07002). Nature of the experiment: Inhibition of PCTAIRE3 Lys1 labeling site harbouringSKLTENLVALKEIR in human A-375 cells at 0.5 uM by KiNativ Profiling analysis relative to control. The gist of the method: (§2)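 Live A375 melanoma cells were treated with compound at 5 or 0.5 μM, then lysed. Lysates were labeled with a lysine-reactive ATP or ADP-biotin probe. Read-out was the compound's protection of kinase labeling sites from probe labeling (KiNativ).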

Experiment [11] deals with T1, Phosphatidylinositol 5-phosphate 4-kinase type-2 alpha (Homo sapiens) (UniProt P48426).
T1 sequence (whole entry): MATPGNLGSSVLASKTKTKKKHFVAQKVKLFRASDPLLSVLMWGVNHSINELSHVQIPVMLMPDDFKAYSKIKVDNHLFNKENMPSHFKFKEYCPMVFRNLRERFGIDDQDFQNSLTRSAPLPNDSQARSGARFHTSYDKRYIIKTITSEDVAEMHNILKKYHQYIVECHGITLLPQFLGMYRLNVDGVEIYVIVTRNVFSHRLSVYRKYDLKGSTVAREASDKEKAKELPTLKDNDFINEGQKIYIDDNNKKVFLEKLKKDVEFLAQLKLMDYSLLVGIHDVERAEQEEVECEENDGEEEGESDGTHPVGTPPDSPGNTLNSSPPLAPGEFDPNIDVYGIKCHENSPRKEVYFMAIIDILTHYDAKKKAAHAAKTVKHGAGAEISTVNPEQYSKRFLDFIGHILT
Briefly: Inhibition of PIP4K2A ATP labeling site in human A-375 cells at 0.5 uM by KiNativ Profiling analysis relative to control.

In experiment [12] the target is T2, Phosphatidylinositol 5-phosphate 4-kinase type-2 gamma (Homo sapiens) (UniProt Q8TBX8).
T2 sequence (whole entry): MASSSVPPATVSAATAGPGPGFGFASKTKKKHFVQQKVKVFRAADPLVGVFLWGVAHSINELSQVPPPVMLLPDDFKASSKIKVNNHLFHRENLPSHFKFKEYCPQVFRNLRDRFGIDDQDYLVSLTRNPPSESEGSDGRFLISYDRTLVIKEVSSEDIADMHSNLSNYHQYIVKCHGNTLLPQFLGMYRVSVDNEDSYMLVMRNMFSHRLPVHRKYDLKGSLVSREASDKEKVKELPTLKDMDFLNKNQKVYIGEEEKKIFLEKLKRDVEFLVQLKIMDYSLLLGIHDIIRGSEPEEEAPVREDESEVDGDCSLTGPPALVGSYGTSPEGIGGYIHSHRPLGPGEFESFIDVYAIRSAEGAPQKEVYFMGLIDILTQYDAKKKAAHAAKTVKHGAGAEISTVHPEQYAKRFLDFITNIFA
Nature of the experiment: Inhibition of PIP4K2C ATP labeling site harbouring VKELPTLK in human A-375 cells at 0.5 uM by KiNativ Profiling analysis relative to control. The gist of the method: as §2

Experiment [13] concerns the target Serine/threonine-protein kinase 10 (Homo sapiens) (UniProt O94804). Briefly: Inhibition of LOK Lys1 labeling site harbouring NKETGALAAAKVIETK in human A-375 cells at 0.05 uM by KiNativ Profiling analysis relative to control.
Experiment [14] has as its target Serine/threonine-protein kinase 26 (Homo sapiens) (UniProt Q9P289). Nature of the experiment: Inhibition of MST4 Lys2 labeling site in human A-375 cells at 0.05 uM by KiNativ Profiling analysis relative to control.
Experiment [15] addresses Serine/threonine-protein kinase WNK2 (Homo sapiens) (UniProt Q9Y3S1). Briefly: Inhibition of Wnk2 ATP Loop labeling site in human A-375 cells at 0.05 uM by KiNativ Profiling analysis relative to control.

eIF-2-alpha kinase GCN2 (Homo sapiens), sequence (Q9P2K8 whole entry, the tested form may be a part): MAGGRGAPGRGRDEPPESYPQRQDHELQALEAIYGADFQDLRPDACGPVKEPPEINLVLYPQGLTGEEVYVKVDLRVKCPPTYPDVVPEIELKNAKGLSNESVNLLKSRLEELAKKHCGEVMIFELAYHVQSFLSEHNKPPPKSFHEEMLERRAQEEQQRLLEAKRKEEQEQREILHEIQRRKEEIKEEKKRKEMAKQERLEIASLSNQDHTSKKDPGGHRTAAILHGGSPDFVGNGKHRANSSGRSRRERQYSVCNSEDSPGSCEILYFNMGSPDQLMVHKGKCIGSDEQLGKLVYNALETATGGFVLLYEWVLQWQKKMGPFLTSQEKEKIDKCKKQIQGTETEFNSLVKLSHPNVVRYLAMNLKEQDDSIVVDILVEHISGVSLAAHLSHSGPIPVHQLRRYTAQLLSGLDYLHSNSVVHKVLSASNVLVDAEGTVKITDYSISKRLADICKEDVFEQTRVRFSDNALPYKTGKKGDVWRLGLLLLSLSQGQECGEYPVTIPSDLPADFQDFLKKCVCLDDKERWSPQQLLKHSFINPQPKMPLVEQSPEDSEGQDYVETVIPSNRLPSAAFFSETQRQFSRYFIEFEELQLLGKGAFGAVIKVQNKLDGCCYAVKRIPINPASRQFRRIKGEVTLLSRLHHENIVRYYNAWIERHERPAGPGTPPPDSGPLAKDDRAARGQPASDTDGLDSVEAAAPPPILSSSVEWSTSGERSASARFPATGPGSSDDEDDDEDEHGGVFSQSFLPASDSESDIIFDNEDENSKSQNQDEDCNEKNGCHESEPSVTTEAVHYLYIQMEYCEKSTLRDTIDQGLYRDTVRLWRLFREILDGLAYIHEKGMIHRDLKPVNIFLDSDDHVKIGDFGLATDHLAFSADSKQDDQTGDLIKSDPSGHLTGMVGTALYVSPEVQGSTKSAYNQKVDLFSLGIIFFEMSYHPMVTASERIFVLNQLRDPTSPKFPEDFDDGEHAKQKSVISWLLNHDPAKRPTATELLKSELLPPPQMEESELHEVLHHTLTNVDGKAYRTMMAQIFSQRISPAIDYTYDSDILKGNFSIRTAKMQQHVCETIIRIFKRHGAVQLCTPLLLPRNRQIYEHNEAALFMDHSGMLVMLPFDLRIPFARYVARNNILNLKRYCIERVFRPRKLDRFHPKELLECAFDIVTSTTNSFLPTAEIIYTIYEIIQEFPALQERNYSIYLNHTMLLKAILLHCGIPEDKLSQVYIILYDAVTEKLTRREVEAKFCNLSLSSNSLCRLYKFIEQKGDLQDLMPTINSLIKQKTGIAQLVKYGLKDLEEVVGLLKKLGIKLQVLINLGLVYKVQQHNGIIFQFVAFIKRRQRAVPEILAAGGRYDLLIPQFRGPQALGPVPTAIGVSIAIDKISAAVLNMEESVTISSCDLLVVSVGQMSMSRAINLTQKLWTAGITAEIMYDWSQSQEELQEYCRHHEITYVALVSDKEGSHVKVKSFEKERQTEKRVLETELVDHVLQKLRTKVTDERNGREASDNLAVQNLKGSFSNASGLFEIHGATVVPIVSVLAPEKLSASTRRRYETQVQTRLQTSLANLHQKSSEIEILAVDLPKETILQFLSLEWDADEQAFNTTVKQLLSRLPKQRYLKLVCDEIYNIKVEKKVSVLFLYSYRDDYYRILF
Cyclin-dependent kinase 18 (Homo sapiens), sequence (Q07002 whole entry): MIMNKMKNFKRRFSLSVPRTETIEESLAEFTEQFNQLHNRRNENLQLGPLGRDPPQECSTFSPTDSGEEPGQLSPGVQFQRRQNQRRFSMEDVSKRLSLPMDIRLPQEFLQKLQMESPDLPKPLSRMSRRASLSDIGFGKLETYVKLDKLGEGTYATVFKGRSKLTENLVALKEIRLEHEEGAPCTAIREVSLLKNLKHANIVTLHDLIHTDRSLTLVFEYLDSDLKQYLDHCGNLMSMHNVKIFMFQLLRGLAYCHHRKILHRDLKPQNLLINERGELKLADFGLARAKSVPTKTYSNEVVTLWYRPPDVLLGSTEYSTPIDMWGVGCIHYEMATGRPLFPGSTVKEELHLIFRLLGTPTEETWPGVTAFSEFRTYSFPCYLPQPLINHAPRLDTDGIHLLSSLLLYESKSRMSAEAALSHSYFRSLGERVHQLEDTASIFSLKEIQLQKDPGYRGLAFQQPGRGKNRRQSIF
Serine/threonine-protein kinase 26 (Homo sapiens), sequence (Q9P289 2-416 limits assumed): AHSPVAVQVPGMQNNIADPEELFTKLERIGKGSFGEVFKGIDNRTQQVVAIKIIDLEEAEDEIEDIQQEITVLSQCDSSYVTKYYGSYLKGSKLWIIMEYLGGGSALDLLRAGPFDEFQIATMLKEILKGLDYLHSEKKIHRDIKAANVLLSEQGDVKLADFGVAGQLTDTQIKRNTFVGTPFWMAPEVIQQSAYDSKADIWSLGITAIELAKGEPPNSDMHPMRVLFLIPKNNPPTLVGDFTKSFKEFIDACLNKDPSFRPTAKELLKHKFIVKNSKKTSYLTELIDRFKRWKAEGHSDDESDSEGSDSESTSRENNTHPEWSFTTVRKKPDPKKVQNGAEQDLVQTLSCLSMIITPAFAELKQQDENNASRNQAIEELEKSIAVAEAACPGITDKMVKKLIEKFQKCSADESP
Serine/threonine-protein kinase 25 (Homo sapiens), sequence (O00506 whole entry, looked up): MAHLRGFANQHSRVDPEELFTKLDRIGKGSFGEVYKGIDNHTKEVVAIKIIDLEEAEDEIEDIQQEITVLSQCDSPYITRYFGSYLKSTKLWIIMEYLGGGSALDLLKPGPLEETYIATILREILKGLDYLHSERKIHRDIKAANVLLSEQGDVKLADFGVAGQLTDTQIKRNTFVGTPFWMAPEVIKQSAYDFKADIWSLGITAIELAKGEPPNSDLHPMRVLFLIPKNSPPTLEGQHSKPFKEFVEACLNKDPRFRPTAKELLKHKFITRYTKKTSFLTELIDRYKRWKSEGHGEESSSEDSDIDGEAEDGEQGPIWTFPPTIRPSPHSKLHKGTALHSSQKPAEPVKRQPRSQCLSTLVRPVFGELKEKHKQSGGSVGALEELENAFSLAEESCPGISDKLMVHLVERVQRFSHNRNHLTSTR
Calcium/calmodulin-dependent protein kinase kinase 2 (Homo sapiens), sequence (Q96RR4 2-588 limits assumed): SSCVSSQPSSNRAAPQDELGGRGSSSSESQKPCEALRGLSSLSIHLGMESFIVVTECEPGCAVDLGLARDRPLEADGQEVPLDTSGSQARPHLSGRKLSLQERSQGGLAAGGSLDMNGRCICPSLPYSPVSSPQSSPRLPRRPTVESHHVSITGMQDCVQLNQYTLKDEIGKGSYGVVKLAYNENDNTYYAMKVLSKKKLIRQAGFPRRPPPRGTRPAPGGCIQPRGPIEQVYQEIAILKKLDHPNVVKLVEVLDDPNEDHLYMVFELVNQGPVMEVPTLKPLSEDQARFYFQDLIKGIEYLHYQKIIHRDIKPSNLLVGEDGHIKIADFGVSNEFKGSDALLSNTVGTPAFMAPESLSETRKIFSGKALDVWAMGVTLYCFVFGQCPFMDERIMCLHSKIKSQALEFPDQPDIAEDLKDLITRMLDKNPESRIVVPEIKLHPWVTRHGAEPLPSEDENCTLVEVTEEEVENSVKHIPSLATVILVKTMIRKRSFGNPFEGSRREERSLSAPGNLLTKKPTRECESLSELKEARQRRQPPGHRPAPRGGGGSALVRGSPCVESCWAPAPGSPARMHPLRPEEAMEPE
RAC-alpha serine/threonine-protein kinase (Homo sapiens), sequence (P31749 whole entry): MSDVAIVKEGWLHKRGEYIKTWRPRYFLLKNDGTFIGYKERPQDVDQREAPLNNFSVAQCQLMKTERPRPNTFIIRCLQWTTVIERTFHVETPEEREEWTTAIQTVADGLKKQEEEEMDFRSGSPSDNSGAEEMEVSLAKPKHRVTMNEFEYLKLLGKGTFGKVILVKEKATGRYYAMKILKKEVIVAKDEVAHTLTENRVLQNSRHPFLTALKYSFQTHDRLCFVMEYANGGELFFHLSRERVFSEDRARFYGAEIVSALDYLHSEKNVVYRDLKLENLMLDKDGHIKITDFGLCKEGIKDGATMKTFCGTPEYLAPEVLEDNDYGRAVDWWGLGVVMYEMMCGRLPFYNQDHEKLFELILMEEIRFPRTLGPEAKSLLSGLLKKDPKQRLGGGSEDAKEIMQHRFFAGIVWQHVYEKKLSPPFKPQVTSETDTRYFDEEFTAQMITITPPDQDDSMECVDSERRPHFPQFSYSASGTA
Serine/threonine-protein kinase 10 (Homo sapiens), sequence (O94804 whole entry, looked up): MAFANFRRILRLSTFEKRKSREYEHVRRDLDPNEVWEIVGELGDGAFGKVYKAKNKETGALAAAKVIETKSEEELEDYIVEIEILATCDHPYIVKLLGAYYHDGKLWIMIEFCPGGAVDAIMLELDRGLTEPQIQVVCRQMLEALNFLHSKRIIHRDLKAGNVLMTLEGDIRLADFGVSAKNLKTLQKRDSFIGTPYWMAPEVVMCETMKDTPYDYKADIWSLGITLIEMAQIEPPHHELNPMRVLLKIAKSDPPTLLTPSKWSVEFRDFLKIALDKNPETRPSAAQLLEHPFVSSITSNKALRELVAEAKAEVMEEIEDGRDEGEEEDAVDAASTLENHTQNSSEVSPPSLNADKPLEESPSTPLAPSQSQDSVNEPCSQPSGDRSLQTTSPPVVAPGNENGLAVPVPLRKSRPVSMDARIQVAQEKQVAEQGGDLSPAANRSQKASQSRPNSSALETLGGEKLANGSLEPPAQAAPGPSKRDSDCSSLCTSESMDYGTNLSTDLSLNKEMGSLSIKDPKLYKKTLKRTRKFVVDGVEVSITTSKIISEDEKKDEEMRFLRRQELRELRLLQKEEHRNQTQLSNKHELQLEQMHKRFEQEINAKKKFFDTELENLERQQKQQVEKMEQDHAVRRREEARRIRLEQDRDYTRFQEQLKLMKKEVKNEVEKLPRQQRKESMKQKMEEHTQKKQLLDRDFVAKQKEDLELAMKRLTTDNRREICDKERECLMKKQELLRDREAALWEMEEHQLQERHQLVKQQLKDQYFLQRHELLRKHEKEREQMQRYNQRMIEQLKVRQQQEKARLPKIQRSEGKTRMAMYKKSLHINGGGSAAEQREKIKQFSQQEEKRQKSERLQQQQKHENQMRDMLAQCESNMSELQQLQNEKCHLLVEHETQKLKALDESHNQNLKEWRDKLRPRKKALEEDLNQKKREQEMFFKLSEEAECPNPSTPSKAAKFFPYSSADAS

The inhibition is the relative decrease from the control value, in per cent. As for `CCN1CCN(Cc2ccc(NC(=O)c3ccc(C)c(/C=C/c4cnc5[nH]ccc5c4OC)c3)cc2C(F)(F)F)CC1`, the inhibition in experiment [1] was found to be 25.2%; in experiment [2], 14.4%; in [3] it was 1.2%; in [4] it was 83.3%; in experiment [5], 8.9%; in [6] it was 13.7%. Moreover, the inhibition is 3.3% in [7]; 15% in [8]; 40.4% in experiment [9]; 11.3% in experiment [10]; -5.5% in experiment [11]; 9.2% in experiment [12]. Further, the values for the inhibition in experiment [13], in experiment [14] and in [15] were 34.5%, 9.1% and 5%, respectively.

Take `CCN1CCN(Cc2ccc(NC(=O)c3ccc(C)c(Oc4ccnc5[nH]ccc45)c3)cc2C(F)(F)F)CC1`: the inhibition in experiment [1] is 86.2%; in experiment [2] it was 33.2%; in experiment [3] it was 19.2%; in [4] it was 44.3%; in experiment [5], 7.8%; in experiment [6], 35.1%. For the same compound, the inhibition in [7] is -0.8%; in experiment [8] it was -1%; in experiment [9] it was -10%; in [10], 31.7%; in experiment [11], -0.4%; in [12] it was -1.8%. Also, the inhibition in [13] is 47.2%; in experiment [14], -0.7%; in experiment [15], 2.4%.
